Measured values: article PMC3495079 (Biochemistry, 2012)

Legend:
[1] = target: T1, CeDcpS (Caenorhabditis elegans, UniProt G5EFS4); experiment: Fluorescence titration; assay type: binding, C. elegans; conditions: 20 °C, 50 mM Tris HCl, 200 mM KCl, 0.5 mM EDTA, 1 mM DTT, pH 7.6
T1 sequence (G5EFS4 1-311): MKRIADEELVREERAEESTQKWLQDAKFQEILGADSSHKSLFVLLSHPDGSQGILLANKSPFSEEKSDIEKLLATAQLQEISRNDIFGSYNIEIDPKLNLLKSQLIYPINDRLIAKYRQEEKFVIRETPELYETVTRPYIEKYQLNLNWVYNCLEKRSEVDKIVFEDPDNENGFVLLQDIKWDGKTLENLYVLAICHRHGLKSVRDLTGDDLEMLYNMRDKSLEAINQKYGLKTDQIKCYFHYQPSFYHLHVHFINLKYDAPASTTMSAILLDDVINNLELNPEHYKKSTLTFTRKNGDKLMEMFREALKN
Method in brief: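 His-tagged CeDcpS was expressed in E. coli and purified by Ni-NTA and gel filtration. Binding was read as quenching of intrinsic Trp fluorescence using time-synchronized titration. Ligand solutions of increasing concentration (5 μM–2 mM) were added to 0.2 μM initial protein. Excitation was 280 nm and emission 340 nm, corrected for dilution and inner filter. KAS was fitted by non-linear regression and reported as a weighted average of 3–5 titrations.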

[2] = target: T2, HsDcpS (Homo sapiens, UniProt Q96C86); experiment: HPLC analysis of cap analog hydrolysis by recombinant DcpS; assay type: biochemical; conditions: for Hydrolysis by DcpS (HPLC): up to 24 h; for Hydrolysis by DcpS (HPLC, Figure 3): 60 min or 24 h
T2 sequence (Q96C86 1-337): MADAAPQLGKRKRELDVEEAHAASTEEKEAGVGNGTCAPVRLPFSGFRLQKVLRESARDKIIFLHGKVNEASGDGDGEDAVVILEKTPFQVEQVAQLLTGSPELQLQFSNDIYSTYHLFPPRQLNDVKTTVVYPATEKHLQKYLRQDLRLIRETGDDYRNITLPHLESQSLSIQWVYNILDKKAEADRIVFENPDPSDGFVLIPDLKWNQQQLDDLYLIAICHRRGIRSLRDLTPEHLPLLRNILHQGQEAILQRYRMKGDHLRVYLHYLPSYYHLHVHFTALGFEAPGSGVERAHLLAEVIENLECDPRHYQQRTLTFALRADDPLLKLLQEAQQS
Method in brief: (§1)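 His-tagged recombinant enzyme was expressed in E. coli and purified by Ni-NTA and gel filtration. Cap analog (15 μM) was preincubated 10 min, then DcpS was added at 0.02 or 0.2 μM. Buffers were Tris/MgAc/(NH4)2SO4 at 37 °C, or Tris/KCl/EDTA/DTT at 20 °C. Aliquots were taken at 5–60 min and 24 h and heat-stopped (97 °C, 2.5 min). Reverse-phase HPLC used a methanol/KH2PO4 gradient with A260 and fluorescence detection. Products were identified by retention time, and % substrate hydrolyzed was recorded.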

[3] = target: T3, AsDcpS (Ascaris suum, UniProt D3K0N9); experiment: HPLC analysis of cap analog hydrolysis by recombinant DcpS; assay type: biochemical, A. suum; conditions: 15 μM substrate; for Hydrolysis by DcpS (HPLC): up to 24 h
T3 sequence (D3K0N9 whole entry): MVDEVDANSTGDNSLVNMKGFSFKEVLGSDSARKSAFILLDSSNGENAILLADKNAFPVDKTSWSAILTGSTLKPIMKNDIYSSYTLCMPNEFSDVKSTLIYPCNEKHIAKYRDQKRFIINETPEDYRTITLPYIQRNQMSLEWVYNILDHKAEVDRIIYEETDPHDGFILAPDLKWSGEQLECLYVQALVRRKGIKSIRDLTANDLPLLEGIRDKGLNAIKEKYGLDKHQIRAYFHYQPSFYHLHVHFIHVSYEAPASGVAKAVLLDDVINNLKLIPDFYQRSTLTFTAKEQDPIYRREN

[4] = target: T3, AsDcpS; experiment: Fluorescence titration; assay type: binding, A. suum; conditions: 20 °C, 50 mM Tris HCl, 200 mM KCl, 0.5 mM EDTA, 1 mM DTT, pH 7.6
[5] = target: T1, CeDcpS; experiment: HPLC analysis of cap analog hydrolysis by recombinant DcpS; assay type: biochemical, C. elegans; conditions: 15 μM substrate; for Hydrolysis by DcpS (HPLC): up to 24 h
Method in brief: as §1

[6] = target: T4, ScDcpS (Saccharomyces cerevisiae, UniProt Q06151); experiment: as above; assay type: biochemical, S. cerevisiae; conditions: 15 μM substrate; for Hydrolysis by DcpS (HPLC): up to 24 h
T4 sequence (Q06151 whole entry): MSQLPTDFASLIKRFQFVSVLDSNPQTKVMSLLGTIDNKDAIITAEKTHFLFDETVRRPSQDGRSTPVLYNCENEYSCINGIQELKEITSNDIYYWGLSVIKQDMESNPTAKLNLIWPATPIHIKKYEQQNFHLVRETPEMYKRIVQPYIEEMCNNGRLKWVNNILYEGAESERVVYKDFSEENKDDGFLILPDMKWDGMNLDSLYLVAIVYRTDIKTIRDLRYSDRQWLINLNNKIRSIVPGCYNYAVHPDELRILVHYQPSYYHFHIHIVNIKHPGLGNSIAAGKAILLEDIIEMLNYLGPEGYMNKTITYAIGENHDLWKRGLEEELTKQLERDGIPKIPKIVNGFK
Method in brief: as §1

[7] = target: T1, CeDcpS; conditions: substrate of CeDcpS; cited from earlier work
[8] = target: T4, ScDcpS; conditions: substrate of ScDcpS; cited from earlier work
[9] = target: recombinant CeDcpS; conditions: substrate m^7GpppBODIPY; cited from earlier work
[10] = condition (1): 37 °C, pH 8.0, 15 μM substrate, 0.02 or 0.2 μM DcpS
[11] = condition (2): 20 °C, pH 7.6, 15 μM substrate, 0.2 μM DcpS
[12] = condition (1): 37 °C, pH 8.0, 0.02 or 0.2 μM DcpS
[13] = condition (2): 20 °C, pH 7.6, 0.2 μM DcpS
[14] = condition (2): 20 °C, pH 7.6, 15 μM substrate, 0.02 μM DcpS
[15] = condition (2): 20 °C, pH 7.6, 0.02 μM DcpS
[16] = after 60 min, 20 °C, pH 7.6, 0.02 μM DcpS

CN(C)c1nc2c(c(=O)[nH]1)[n+](C)cn2[C@@H]1O[C@H](COP(=O)(O)OP(=O)(O)O)[C@@H](O)[C@H]1O [m3^2,2,7GDP, 2,2,7-trimethylguanosine diphosphate]
Equilibrium association constant KAS, CeDcpS [1]: 1.44 ± 0.26 µM⁻¹ | Hydrolysis by DcpS (HPLC) [2, 10]: not degraded | Hydrolysis by DcpS (HPLC) [2, 11]: resistant to cleavage | Hydrolysis by DcpS (HPLC) [3, 12]: not degraded | Hydrolysis by DcpS (HPLC) [3, 13]: resistant to cleavage | Equilibrium association constant KAS, AsDcpS [4]: 0.53 ± 0.16 µM⁻¹ | Hydrolysis by DcpS (HPLC) [5, 12]: not degraded | Hydrolysis by DcpS (HPLC) [5, 13]: resistant to cleavage | Hydrolysis by DcpS (HPLC) [6, 12]: not degraded | Hydrolysis by DcpS (HPLC) [6, 13]: resistant to cleavage

Nc1nc2c(ncn2[C@@H]2O[C@H](COP(=O)(O)OP(=O)(O)OP(=O)(O)OC[C@H]3O[C@@H](n4cnc5c(=O)[nH]c(N)nc54)[C@H](O)[C@@H]3O)[C@@H](O)[C@H]2O)c(=O)[nH]1 [GpppG]
Hydrolysis by DcpS (HPLC, Figure 3) [2, 14]: does not occur | Hydrolysis by DcpS (HPLC, Figure 3) [3, 15]: does not occur | Hydrolysis by DcpS (HPLC, Figure 3) [5, 15]: much slower as compared to m^7GpppG

Cn1c[n+]([C@@H]2O[C@H](COP(=O)(O)OP(=O)([O-])OP(=O)(O)OC[C@H]3O[C@@H](n4cnc5c(=O)[nH]c(N)nc54)[C@H](O)[C@@H]3O)[C@@H](O)[C@H]2O)c2nc(N)[nH]c(=O)c21 [m^7GpppG]
Extent of decapping (% of hydrolyzed substrate) ([2]; after 60 min, 20 °C, pH 7.6, 15 μM substrate, 0.02 μM DcpS): 95% | Hydrolysis by DcpS (HPLC) [2, 10]: very fast | Cleavage efficiency by HsDcpS, fold higher than m^7GTP ([2]; condition (2), 0.02 μM DcpS, Figure 3): ~ 2 fold | Time to complete conversion of the substrate to products [2, 11]: less than 3 minutes | Extent of decapping (% of hydrolyzed substrate) [3, 16]: 95% | Hydrolysis by DcpS (HPLC) [3, 12]: very fast | Time to complete conversion of the substrate to products [3, 13]: less than 3 minutes | Extent of decapping (% of hydrolyzed substrate) [5, 16]: 95% | Hydrolysis by DcpS (HPLC) [5, 12]: very fast | Time to complete conversion of the substrate to products [5, 13]: less than 3 minutes | Km [7]: 1.17 ± 0.14 µM | Hydrolysis by DcpS (HPLC) [6, 12]: very fast | Time to complete conversion of the substrate to products [6, 13]: less than 3 minutes | Km [8]: 0.14 µM

CN(C)c1nc2c(c(=O)[nH]1)[n+](C)cn2[C@@H]1O[C@H](COP(=O)(O)OP(=O)(O)OP(=O)(O)OC[C@H]2O[C@@H](n3cnc4c(=O)[nH]c(N)nc43)[C@H](O)[C@@H]2O)[C@@H](O)[C@H]1O [m3^2,2,7GpppG]
Hydrolysis by DcpS (HPLC, Figure 3) [2, 14]: not observed | Hydrolysis by DcpS (HPLC, Figure 3) [3, 15]: readily hydrolyze | Hydrolysis by DcpS (HPLC, Figure 3) [5, 15]: readily hydrolyze | Ki [9]: 28 µM

CN(C)c1nc2c(c(=O)[nH]1)[n+](C)cn2[C@@H]1O[C@H](COP(=O)(O)OP(=O)(O)OP(=O)(O)O)[C@@H](O)[C@H]1O [m3^2,2,7GTP]
Hydrolysis by DcpS (HPLC, Figure 3) [3, 15]: have activity | Hydrolysis by DcpS (HPLC, Figure 3) [5, 15]: have activity
